KCNQ1 act – human KCNQ1 channel potentiation or activation; AID 2648; CHO-K1 KCNQ1, thallium flux FluxOR fluorescence; hits give high values; B-score at 10 µM; actives 0.35% (n = 310,000); P51787;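 active = fluorescence ratio B-score, a plate-corrected score, at least three library SD, with initial intensity B-score within 5 SD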
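Doses: Single concentration per compound, DMSO matched to controls | Test system: KCNQ1-transfected CHO-K1 cells | Timing: 90 min dye loading and 20 min compound exposure, both at room temperature | Measured by: Kinetic FluxOR thallium fluorescence, 10-s 1-Hz baseline, 110-s post-stimulus read | Medium: Assay buffer with matched DMSO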
KCNK9 inh – blocks the human KCNK9 two-pore domain potassium channel; HEK293 KCNK9, FluxOR thallium flux fluorescence; hits give low values; B-score at 10 µM; actives 1.2% (n = 310,000); AID 488922;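 active = ratio B-score over 3 SD below the library mean, with starting fluorescence within 5 SD of its mean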;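 note: negative B-score means less thallium flux so channel inhibition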
hERG rescue – hERG (human) protection from proarrhythmic block; Q12809; CHO-hERG, FluxOR thallium flux, dofetilide IC70 present; activation (rescue from dofetilide block), less the hit threshold, % at 10 µM; actives 0.51% (n = 310,000);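 active = activation above the mean of controls blocked by dofetilide plus 5 SD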;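 note: thallium influx through hERG after potassium depolarization seen as dye fluorescence rise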
KCNQ1 inh – inhibitors of human KCNQ1 potassium channel. CHO-K1 KCNQ1, FluxOR thallium flux fluorescence; hits give high values. B-score at 10 µM. actives 1.3% (n = 310,000);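 active = compounds whose thallium flux B-score, printed positive for inhibition, exceeds three library SD while starting fluorescence stays within three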;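 note: channel opened by potassium depolarization with thallium stimulus after 20 min compound exposure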
KCNK3 block – human KCNK3 channel inhibition, primary screen. CHO-KCNK3 thallium flux, FluxOR fluorescence; hits give low values. O14649. actives 0.84% (n = 340,000). B-score at 10 µM;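 active = B-score under library mean minus 4 SD, starting fluorescence ratio at most library mean plus 5 SD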;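 note: more negative B-score means stronger inhibition of thallium flux through KCNK3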
Cl transport mod – modulates chloride dependent transport by human KCC2; actives 2.2% (n = 190,000); KCC2 cells, thallium flux FluoZin-2 fluorescence; B-score of Tl+ flux slope (higher = more flux/activation; lower = inhibition) at 10 µM; Q9H2X9;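 active = thallium flux slope and its plate-corrected score both differing from the plate sample mean at a set confidence after two filtering rounds, in either direction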;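 note: slope of fluorescence scaled to starting intensity during 10 to 20 s after thallium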
Target sequence (Q9H2X9 whole entry, looked up): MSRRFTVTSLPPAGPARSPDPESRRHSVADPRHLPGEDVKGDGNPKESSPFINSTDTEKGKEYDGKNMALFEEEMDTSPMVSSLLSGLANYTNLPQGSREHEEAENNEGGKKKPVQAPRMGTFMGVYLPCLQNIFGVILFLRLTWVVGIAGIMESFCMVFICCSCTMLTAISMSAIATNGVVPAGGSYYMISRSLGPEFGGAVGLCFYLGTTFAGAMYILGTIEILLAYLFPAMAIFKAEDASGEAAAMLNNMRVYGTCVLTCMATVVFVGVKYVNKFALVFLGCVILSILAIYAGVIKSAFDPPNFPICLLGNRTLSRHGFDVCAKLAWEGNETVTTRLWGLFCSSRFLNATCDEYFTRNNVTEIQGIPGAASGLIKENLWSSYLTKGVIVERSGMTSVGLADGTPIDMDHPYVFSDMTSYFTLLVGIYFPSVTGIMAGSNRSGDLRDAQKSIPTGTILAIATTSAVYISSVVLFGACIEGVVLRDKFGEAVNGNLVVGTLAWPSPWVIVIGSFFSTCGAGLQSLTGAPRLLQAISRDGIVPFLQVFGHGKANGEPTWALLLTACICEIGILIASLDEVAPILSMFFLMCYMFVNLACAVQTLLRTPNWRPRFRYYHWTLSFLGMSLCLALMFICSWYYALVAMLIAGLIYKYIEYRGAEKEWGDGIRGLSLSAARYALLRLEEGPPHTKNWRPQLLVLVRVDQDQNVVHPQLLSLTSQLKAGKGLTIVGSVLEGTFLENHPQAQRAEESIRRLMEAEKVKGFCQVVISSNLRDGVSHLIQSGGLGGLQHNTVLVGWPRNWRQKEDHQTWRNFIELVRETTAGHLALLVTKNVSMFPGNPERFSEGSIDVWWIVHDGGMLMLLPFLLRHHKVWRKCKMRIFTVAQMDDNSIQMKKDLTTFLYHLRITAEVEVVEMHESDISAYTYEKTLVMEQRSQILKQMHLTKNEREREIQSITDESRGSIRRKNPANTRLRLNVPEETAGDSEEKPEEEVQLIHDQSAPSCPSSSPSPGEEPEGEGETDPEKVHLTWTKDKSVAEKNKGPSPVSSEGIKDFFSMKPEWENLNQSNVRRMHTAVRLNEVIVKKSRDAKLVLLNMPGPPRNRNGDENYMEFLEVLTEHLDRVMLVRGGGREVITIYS
KCC2 secondary – KCC2 (human) modulation, secondary assay. shares compounds with Cl transport mod. HEK293-KCC2, thallium flux, FluoZin2 fluorescence; hits give high values. normalised thallium flux (F/F0 slope) at 10 µM. actives 15% (n = 3,700). AID 1713;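 active = thallium flux slope above the same plate's solvent-only control mean plus 3 SD; inconclusive = the two replicate wells disagree; inactive = no significant difference from solvent-only control wells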
KCC2 bumet counter – thallium flux persisting under bumetanide in KCC2 cells, counter-screen secondary assay; shares compounds with Cl transport mod; HEK293-KCC2 + bumetanide/ouabain, thallium flux FluoZin2; hits give high values; normalized thallium flux at 10 µM; actives 49% (n = 3,700); AID 1714;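 active = thallium entry rate above the same plate's blocked-transporter control wells by more than 3 SD; inconclusive = the two repeat wells disagree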;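 note: raw slope of fluorescence over initial fluorescence between 10 and 20 s after thallium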
KCC2 sec2 – KCC2 (human) modulation, second secondary assay. actives 23% (n = 3,700). HEK293-KCC2, thallium flux FluoZin2 fluorescence; actives lie on both sides; F/F0 rise rate, 10–20 s post-thallium. AID 1715. shares compounds with Cl transport mod. normalized thallium flux at 10 µM;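 active = thallium flux slope more than 3 SD above or below the plate's solvent-only control mean, mostly below; inconclusive = the two repeat wells disagreed; inactive = no significant shift from solvent-only controls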
HEK293 Tl flux – acts in parental HEK cells, KCC2 counter-screen. shares compounds with Cl transport mod. thallium flux rate (normalised fluorescence) at 10 µM. HEK293 parental cells, thallium flux FluoZin2, ouabain; baseline-ratio fluorescence slope, 10–20 s after thallium. actives 46% (n = 3,700);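 active = thallium flux rate significantly above the same plate's solvent-only control wells, beyond their mean plus 3 SD; inconclusive = the two replicate wells gave conflicting results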
KCC2 ouabain – KCC2 (human) modulation, ouabain retest; actives 48% (n = 3,700); shares compounds with Cl transport mod; raw Tl+ flux slope (below DMSO = inhibition, above = activation) at 10 µM; AID 1717; HEK293-KCC2, thallium flux FluoZin2 fluorescence; bidirectional: low = inhibitor, high = activator;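 active = thallium flux slope beyond 3 SD from same-plate DMSO control mean in most replicates, usually higher, sometimes lower; inconclusive = repeat tests gave conflicting results; inactive = no significant difference from controls in most replicates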;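 note: slope of initial-normalized fluorescence between seconds 10 and 20 after thallium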
HEK counter2 – acts in parental HEK cells, second KCC2 counter-screen; actives 33% (n = 3,700); AID 1718; HEK293 parental, thallium flux FluoZin-2 fluorescence slope; shares compounds with Cl transport mod; thallium flux slope at 10 µM;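 active = thallium flux slope above the same plate's solvent-control mean plus 3 SD in both duplicate wells; inconclusive = duplicate wells that disagreed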;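 note: run without ouabain in cells lacking the KCC2 cotransporter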
Each line names hits and unclear results; the compound was inactive in the other large screens (follow-up assays come after a bar, where shown). Only some compounds are listed: those with a hit (about 4.1% of all), similar ones and a draw of the others.

Cn1c(C=O)c(-c2ccc3c(c2)OCCO3)c2ccccc21	none (no result: KCNQ1 act, KCNK9 inh, hERG rescue, KCNQ1 inh, Cl transport mod)
O=C(O)/C=C/c1cn(Cc2ccccc2)nc1-c1ccc(Cl)cc1	Cl transport mod -4.7 | KCC2 secondary inconclusive | KCC2 bumet counter inactive | KCC2 sec2 inconclusive | HEK293 Tl flux inactive | KCC2 ouabain 0.012 | HEK counter2 inactive
Cc1ccc2[nH]c(=O)c(C(c3nnnn3C3CCCC3)N(Cc3cccnc3)Cc3ccco3)cc2c1 (stereo not drawn)	none
CCC1CCCCN1C(=S)NC(=O)c1ccc(F)c(S(=O)(=O)N2CCOCC2)c1 (stereo not drawn)	Cl transport mod 3.2 | KCC2 secondary inconclusive | KCC2 bumet counter 0.019 | KCC2 sec2 inactive | HEK293 Tl flux 0.01 | KCC2 ouabain 0.029 | HEK counter2 inconclusive
CCOC(=O)N/N=C/c1cc(C)n(-c2ccccc2)c1C	none
CC(=O)c1cccc(N(C(=O)Cn2nnc3ccccc32)C(C(=O)NC2CCCCC2)c2cn(C)nc2C)c1 (stereo not drawn)	none (no result: Cl transport mod) | KCC2 secondary inactive | KCC2 bumet counter inconclusive | KCC2 sec2 inactive | HEK293 Tl flux inactive | KCC2 ouabain inactive | HEK counter2 inconclusive
O=C1CC(c2ccc(O)c(O)c2)Oc2c1ccc(O)c2O (stereo not drawn)	none (no result: KCNQ1 act, KCNK9 inh, hERG rescue, KCNQ1 inh)
COC(=O)c1ccc2nc(Nc3nc4c(F)cc(F)cc4s3)sc2c1	Cl transport mod 9.2 | KCC2 secondary inactive | KCC2 bumet counter 0.019 | KCC2 sec2 0.041 | HEK293 Tl flux 0.016 | KCC2 ouabain 0.028 | HEK counter2 0.021
NC(=O)N/N=C/c1cn(-c2ccccc2)nc1-c1cccnc1	none (no result: KCNK3 block)
S=c1[nH]nc(-c2ccccc2)n1/N=C/c1cccs1	none (no result: Cl transport mod) | KCC2 secondary inactive | KCC2 bumet counter 0.04 | KCC2 sec2 0.043 | HEK293 Tl flux 0.025 | KCC2 ouabain 0.037 | HEK counter2 0.027
Cc1ccc(C(=O)N2CCC(Cc3ccccc3)CC2)cc1[N+](=O)[O-]	Cl transport mod -5.68 | KCC2 secondary inactive | KCC2 bumet counter inconclusive | KCC2 sec2 inactive | HEK293 Tl flux inactive | KCC2 ouabain 0.0143 | HEK counter2 inactive
Cc1ccc(-n2[nH]c(C)c(C=Nc3ccc(C)cn3)c2=O)cc1	Cl transport mod 9.4 | KCC2 secondary inactive | KCC2 bumet counter 0.02 | KCC2 sec2 inactive | HEK293 Tl flux 0.022 | KCC2 ouabain inconclusive | HEK counter2 0.014
CC(C)Oc1ccc(/C(O)=C2/C(=O)C(=O)N(Cc3cccnc3)C2c2ccco2)cc1 (stereo not drawn)	none (no result: Cl transport mod)
COC(=O)c1ccc(N/C(=N/S(=O)(=O)c2ccccc2)c2ccccc2)cc1	none
Cc1cc(C)c(NC(=O)CN(c2ccccc2)S(=O)(=O)N(C)C)c(C)c1	Cl transport mod 5.2 | KCC2 secondary inactive | KCC2 bumet counter inactive | KCC2 sec2 inactive | HEK293 Tl flux inactive | KCC2 ouabain inactive | HEK counter2 inactive
COc1cc(OC)c(NC(=O)Cn2cccc2)cc1Cl	none (no result: Cl transport mod)
COc1cc(/C=C2/C(=O)NN(c3ccc(Cl)cc3)C2=O)cc(OC)c1O	none (no result: Cl transport mod)

Screening results as filed in PubChem.
